How the values were obtained:
MIA PaCa-2 = test: Growth inhibition of human MIAPaCa2 cells after 72 hrs by MTT assay; type: functional, cell-based; conditions: MIA PaCa-2, 72 h
Method in brief: (§1)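 Cells were seeded on day 0 at 1 × 10⁴–3 × 10⁴ cells/mL according to doubling time. Compound was added in 10-fold dilutions (10⁻⁸–10⁻⁴ M) from DMSO stocks (final DMSO ≤0.25%, solvent control run) and incubated 72 h. Percentage of growth was calculated, four parallel samples in three experiments. IC50 was derived by linear regression between the concentrations bracketing PG 50; if none fell below, the result was reported as >highest concentration.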

MCF7 = test: Growth inhibition of human MCF7 cells after 72 hrs by MTT assay; type: functional, cell-based; conditions: MCF7, 72 h
Method in brief: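 Cells were seeded on day 0 at 1 × 10⁴–3 × 10⁴ cells/mL according to doubling time. Percentage of growth was calculated, four parallel samples in three experiments. IC50 was derived by linear regression between the concentrations bracketing PG 50; if none fell below, the result was reported as >highest concentration.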

HeLa [1] = test: Growth inhibition of human HeLa cells after 72 hrs by MTT assay; type: functional, cell-based; method in brief: as §1
NCI-H460 = test: Growth inhibition of human H460 cells after 72 hrs by MTT assay; type: functional, cell-based; conditions: NCI-H460, 72 h; method in brief: as §1
SW-620 = test: Growth inhibition of human SW620 cells after 72 hrs by MTT assay; type: functional, cell-based; conditions: SW-620, 72 h; method in brief: as §1
HeLa [2] = test: Cell cycle arrest in human HeLa cells assessed as accumulation at G0/G1 phase at 20 uM after 24 hrs by flow cytometry; type: functional
Method in brief: (§2)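 Seeded 2 × 10⁵ cells per well; compound added after 24 h. At 24, 48 and 72 h post-treatment, attached cells were trypsinized and pooled with floating cells. Cells were PBS-washed, fixed in 70% ethanol, then stained with propidium iodide plus RNase A. DNA histograms came from 20 000 events per sample and gave the phase percentages. At least two experiments were run in triplicate, with Student t-test (p < 0.05).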

HeLa [3] = test: Cell cycle arrest in human HeLa cells assessed as accumulation at subG1 phase at 20 uM after 24 hrs by flow cytometry; type: functional; method in brief: as §2
HeLa [4] = test: Cell cycle arrest in human HeLa cells assessed as accumulation at S phase at 20 uM after 72 hrs by flow cytometry; type: functional; method in brief: as §2
HeLa [5] = test: Cell cycle arrest in human HeLa cells assessed as accumulation at S phase at 20 uM after 24 hrs by flow cytometry; type: functional; method in brief: as §2
HeLa [6] = test: Cell cycle arrest in human HeLa cells assessed as accumulation at S phase at 20 uM after 48 hrs by flow cytometry; type: functional; method in brief: as §2
HeLa [7] = test: Cell cycle arrest in human HeLa cells assessed as accumulation at subG1 phase at 20 uM after 72 hrs by flow cytometry; type: functional; method in brief: as §2
HeLa [8] = test: Cell cycle arrest in human HeLa cells assessed as accumulation at G0/G1 phase at 20 uM after 72 hrs by flow cytometry; type: functional; method in brief: as §2
HeLa [9] = test: Cell cycle arrest in human HeLa cells assessed as accumulation at G2/M phase at 20 uM after 24 hrs by flow cytometry; type: functional; method in brief: as §2
HeLa [10] = test: Cell cycle arrest in human HeLa cells assessed as accumulation at G2/M phase at 20 uM after 72 hrs by flow cytometry; type: functional; method in brief: as §2
HeLa [11] = test: Cell cycle arrest in human HeLa cells assessed as accumulation at subG1 phase at 20 uM after 48 hrs by flow cytometry; type: functional; method in brief: as §2
HeLa [12] = test: Cell cycle arrest in human HeLa cells assessed as accumulation at G0/G1 phase at 20 uM after 48 hrs by flow cytometry; type: functional; method in brief: as §2
HaCaT = test: Growth inhibition of human HaCaT cells after 72 hrs by MTT assay; type: cell-based; method in brief: as §1
HeLa [13] = test: Cell cycle arrest in human HeLa cells assessed as accumulation at G2/M phase at 20 uM after 48 hrs by flow cytometry; type: functional; method in brief: as §2
HeLa [14] = test: Cell cycle arrest in human HeLa cells assessed as accumulation at G0/G1 phase at 10 uM after 24 hrs by flow cytometry; type: functional
Method in brief: (§3)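 HeLa cells seeded at 2 × 10⁵ per well; compound added after 24 h. At 24, 48 and 72 h, attached and floating cells were pooled, PBS-washed, fixed in 70% ethanol, then stained with propidium iodide plus RNase A. Flow cytometry counted 20 000 events, and phase percentages came from DNA histograms. At least two experiments in triplicate; Student t-test (p < 0.05).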

HeLa [15] = test: Cell cycle arrest in human HeLa cells assessed as accumulation at G2/M phase at 10 uM after 72 hrs by flow cytometry; type: functional; method in brief: as §3
HeLa [16] = test: Cell cycle arrest in human HeLa cells assessed as accumulation at G2/M phase at 10 uM after 24 hrs by flow cytometry; type: functional; method in brief: as §3
HeLa [17] = test: Cell cycle arrest in human HeLa cells assessed as accumulation at G0/G1 phase at 10 uM after 48 hrs by flow cytometry; type: functional; method in brief: as §3
HeLa [18] = test: Cell cycle arrest in human HeLa cells assessed as accumulation at G2/M phase at 10 uM after 48 hrs by flow cytometry; type: functional; method in brief: as §3
HeLa [19] = test: Cell cycle arrest in human HeLa cells assessed as accumulation at subG1 phase at 10 uM after 48 hrs by flow cytometry; type: functional; method in brief: as §3
HeLa [20] = test: Cell cycle arrest in human HeLa cells assessed as accumulation at subG1 phase at 10 uM after 72 hrs by flow cytometry; type: functional; method in brief: as §3
HeLa [21] = test: Cell cycle arrest in human HeLa cells assessed as accumulation at S phase at 10 uM after 72 hrs by flow cytometry; type: functional; method in brief: as §3
HeLa [22] = test: Cell cycle arrest in human HeLa cells assessed as accumulation at G0/G1 phase at 10 uM after 72 hrs by flow cytometry; type: functional; method in brief: as §3
HeLa [23] = test: Cell cycle arrest in human HeLa cells assessed as accumulation at S phase at 10 uM after 48 hrs by flow cytometry; type: functional; method in brief: as §3
HeLa [24] = test: Cell cycle arrest in human HeLa cells assessed as accumulation at subG1 phase at 10 uM after 24 hrs by flow cytometry; type: functional; method in brief: as §3
HeLa [25] = test: Cell cycle arrest in human HeLa cells assessed as accumulation at S phase at 10 uM after 24 hrs by flow cytometry; type: functional; method in brief: as §3

SMILES | IC50 (MIA PaCa-2) [µM] | IC50 (MCF7) [µM] | IC50 (HeLa [1]) [µM] | IC50 (NCI-H460) [µM] | IC50 (SW-620) [µM] | also measured
O=c1ccn(COC(CO)CO)c(=O)[nH]1 | > 100 | > 100 | > 100 | > 100 | > 100 | 
CC(C)(C)OC(=O)NCCNCC(=O)Nc1c[nH]c(=O)[nH]c1=O | 50 | > 100 | 50 | > 100 | 50 | 
N[C@H](CSCC(=O)Nc1c[nH]c(=O)[nH]c1=O)C(=O)O | 80 | > 100 | 86 | > 100 | 70 | 
Cn1ccc(N)nc1=O | > 100 | > 100 | 12 | > 100 | > 100 | 
O=c1[nH]c(=O)n(COC(CO)CO)cc1O | > 100 | > 100 | > 100 | > 100 | > 100 | 
COc1ccc(CSCCN(CCSCc2ccc(OC)cc2)CC(=O)Nc2c[nH]c(=O)[nH]c2=O)cc1 | 3 | > 100 | 4 | 76 | 70 | Activity (HeLa [2]): 56%; Activity (HeLa [3]): 17%; Activity (HeLa [4]): 44%; Activity (HeLa [5]): 24%; Activity (HeLa [6]): 27%; Activity (HeLa [7]): 58%; Activity (HeLa [8]): 43%; Activity (HeLa [9]): 20%; Activity (HeLa [10]): 13%; Activity (HeLa [11]): 24%; Activity (HeLa [12]): 59%; IC50 (HaCaT): 9 µM; Activity (HeLa [13]): 13%
Cc1ccc(S(=O)(=O)Nc2ccn(C)c(=O)n2)cc1 | > 100 | > 100 | > 100 | > 100 | > 100 | 
Cc1c(I)c(=O)[nH]c(=O)n1COC(CO)CO [IODMETACYCLUR] | > 100 | > 100 | 73 | > 100 | > 100 | 
O=C(CCl)Nc1c[nH]c(=O)[nH]c1=O | 17 | 15 | 4 | 14 | 12 | Activity (HeLa [2]): 50%; Activity (HeLa [3]): 12%; Activity (HeLa [4]): 48%; Activity (HeLa [5]): 43%; Activity (HeLa [6]): 45%; Activity (HeLa [7]): 25%; Activity (HeLa [8]): 50%; Activity (HeLa [9]): 6%; Activity (HeLa [10]): 8%; Activity (HeLa [11]): 14%; Activity (HeLa [12]): 48%; IC50 (HaCaT): > 100 µM; Activity (HeLa [13]): 7%
O=c1[nH]c(=O)n(COC(CO)CO)cc1I [IODACYCLUR] | > 100 | > 100 | 30 | > 100 | > 100 | 
Cn1cc(CO)c(N)nc1=O | > 100 | > 100 | > 100 | > 100 | > 100 | 
Nc1cn(COC(CO)CO)c(=O)[nH]c1=O | > 100 | > 100 | > 100 | > 100 | > 100 | 
O=C(CCl)Nc1cn(COC(CO)CO)c(=O)[nH]c1=O | 18 | 32 | 12 | 24 | 19 | IC50 (HaCaT): > 100 µM
O=c1nc(NO)cc[nH]1 [N4-hydroxycytosine] | > 100 | > 100 | > 100 | > 100 | > 100 | 
Cc1cc(=O)[nH]c(=O)n1COC(CO)CO | > 100 | > 100 | > 100 | > 100 | > 100 | 
NCC(=O)Nc1c[nH]c(=O)[nH]c1=O | > 100 | > 100 | > 100 | > 100 | > 100 | 
Cc1ccc(S(=O)(=O)Nc2cc[nH]c(=O)n2)cc1 | > 100 | 27 | > 100 | > 100 | > 100 | 
O=c1[nH]cc(F)c(=O)[nH]1 [FLUOROURACIL] | 10 |  | 4 | 2 | 9 | Activity (HeLa [14]): 60%; Activity (HeLa [15]): 0%; Activity (HeLa [16]): 1%; Activity (HeLa [17]): 59%; Activity (HeLa [18]): 0%; Activity (HeLa [19]): 12%; Activity (HeLa [20]): 26%; Activity (HeLa [21]): 43%; Activity (HeLa [22]): 57%; Activity (HeLa [23]): 41%; Activity (HeLa [24]): 10%; Activity (HeLa [25]): 39%; IC50 (HaCaT): 0.4 µM
CSc1cc[nH]c(=O)n1 | > 100 | > 100 | > 100 | > 100 | > 100 | 

— ChEMBL document CHEMBL1138552, “Synthesis of modified pyrimidine bases and positive impact of chemically reactive substituents on their in vitro antiproliferative activity” (Eur J Med Chem, 2009)
